The test system of data set [1] is advanced melanoma. As to conditions: five of 32 treated patients with advanced melanoma; cited from earlier work.
The next data set concerns melanoma. Conditions: combination of cilengitide and temozolomide, in vivo; cited from earlier work.
The subject of data set [2] is integrin αvβ3. Nature of the data set: Tumoral αvβ3 expression by IHC staining. The class given is in vivo, human. The essentials:
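Core-needle or skin punch tumor biopsies 5-7 days pre-treatment and cycle 1 day 8, within 6 h post-infusion. IHC with anti-αvβ3 LM 609; consensus grading by two pathologists on % positive cells (0 none; +1 1-10%; +2 11-25%; +3 26-75%; +4 >75%). Paired t-test, pre vs post.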

In data set [3] the test system is patients with metastatic melanoma. The experiment in a line: Toxicity evaluation. Conditions: both doses (500 mg and 2,000 mg i.v. twice weekly).
Data set [4] has as its system bFGF- and VEGF-mediated angiogenesis. Conditions: chorioallantoic membrane model; ref Cilengitide, Investigators Brochure; cited from earlier work.
Data set [5] relates to recurrent malignant glioma. Conditions: at 360 mg/m^2 and 2,400 mg/m^2; cited from earlier work.
The next data set has as its system glioblastoma. As to conditions: in combination with temozolomide and radiation therapy; cited from earlier work.
Data set [6] deals with metastatic melanoma. The class given is in vivo, human. As to conditions: for Median PFS in weeks (95% CI) / PFS rate at 8 weeks (95% CI): Kaplan-Meier estimate; for Best tumor response: PR / Best tumor response: SD / Best tumor response: CR: RECIST.
The test system of data set [7] is melanoma and endothelial cells. Conditions: combination of cilengitide and temozolomide, in vitro; cited from earlier work.
A further data set can be described thus: clinical. Further details: species or system human. As to conditions: in vivo; for Mean cilengitide concentration / level at 2 h / level at 4 h / level at 24 h: human, iv; for level at 2 h / level at 4 h / level at 24 h: Mean cilengitide concentration.
For data set [8] the following is noted: cited from earlier work.
The test system of data set [9] is integrin αvβ3. As to conditions: inhibits binding of the integrin to vitronectin; cited from earlier work.
For data set [10] the following is noted: cited from earlier work. The source holds these as a separate data set.
Data set [11] has as its system recurrent glioblastoma multiforme (GBM). Conditions: 81 patients with GBM; cited from earlier work.
Data set [12] relates to advanced melanoma. Conditions: cited from earlier work.
Data set [13] concerns metastatic melanoma. Conditions: cited from earlier work.
The mark [14] stands for this setting: among eight patients with matching samples and detectable αvβ3 at baseline.

Read-outs that look alike come from different tables or passages of the source. Marks after values point to notes of the source that are not given here.

`CNC(=O)c1ccccc1Sc1ccc2c(/C=C/c3ccccn3)n[nH]c2c1` [axitinib]: the Objective clinical response in the data set with advanced melanoma [1] was 16%.
On to `CC(C)[C@H]1C(=O)N[C@@H](CCCNC(=N)N)C(=O)NCC(=O)N[C@@H](CC(=O)O)C(=O)N[C@H](Cc2ccccc2)C(=O)N1C` [cilengitide, Cilengitide], for which the Tumor reduction result in the data set on melanoma is “more effective tumor reduction compared with temozolomide alone”. Moreover, the “Patients in whom αvβ3 expression decreased” value in the data set with integrin αvβ3 [2] (setting [14]) is “five”. Moreover, the “Patients in whom αvβ3 expression increased” value in the data set with integrin αvβ3 [2] (setting [14]) is “none”. Also, the “Overall tumoral αvβ3 expression with cilengitide treatment” value in the data set on integrin αvβ3 [2] (baseline vs day 8, 17 matching samples, paired t-test P=0.05) is listed as “decreased”. For the same molecule, the Tolerability entry in [3] is recorded as “well tolerated”. Moreover, the “Cytokine-induced bFGF- and VEGF-mediated angiogenesis” value in data set [4] is on record as “blocked”. Further, the “Response in patients with recurrent malignant glioma” value in data set [5] is recorded as “Complete responses were reported”. The “6-month PFS rate” value with glioblastoma is listed as 69%. The “12-month PFS rate” value in the data set with glioblastoma is reported as 33%. For the same molecule, in the data set on glioblastoma, the “Median PFS” value was 8.0 months. In addition, the entries for the “Response rate (CR+PR)” value in the data set on metastatic melanoma [6] (500-mg dose (n=14)), in the data set on metastatic melanoma [6] (2,000-mg dose (n=12)) and in the data set on metastatic melanoma [6] (Overall patients (n=26)) were 0%, 8% and 4%, respectively. Further, the “Median PFS in weeks (95% CI)” value in the data set on metastatic melanoma [6] (500-mg dose (n=14)) was 8.0 weeks; in the data set on metastatic melanoma [6] (2,000-mg dose (n=12)), 7.9 weeks; in the data set with metastatic melanoma [6] (Overall patients (n=26)), 8.0 (7.9-8.1) weeks. In addition, the “PFS rate at 8 weeks (95% CI)” value with metastatic melanoma [6] (500-mg dose (n=14)) was 14% (4-52%); in the data set on metastatic melanoma [6] (Overall patients (n=26)), 12% (4-33%). The “Best tumor response: PR” value is reported as 0 in the data set on metastatic melanoma [6] (500-mg dose (n=14)); 1 (8%) ^† with metastatic melanoma [6] (2,000-mg dose (n=12), patient initially progressed after 4 weeks); 1 (4%) ^† with metastatic melanoma [6] (Overall patients (n=26)). For the same molecule, the “Best tumor response: SD” value is on record as 2(14%) with metastatic melanoma [6] (500-mg dose (n=14)), 0 with metastatic melanoma [6] (2,000-mg dose (n=12)) and 2(8%) with metastatic melanoma [6] (Overall patients (n=26)). The “Best tumor response: CR” value in the data set on metastatic melanoma [6] (500-mg dose i.v. twice weekly (n=14)), with metastatic melanoma [6] (2,000-mg dose i.v. twice weekly (n=12)) and in the data set with metastatic melanoma [6] (Overall patients (n=26)) was 0 in each case. Also, the “Clinical efficacy as single agent” value in the data set on metastatic melanoma [6] (dose up to 2,000 mg twice weekly, metastatic melanoma) is recorded as “minimal clinical efficacy”. For the same molecule, the “Patients free of disease progression per RECIST at 8 weeks” value in the data set with metastatic melanoma [6] (of 26 treated patients) is on record as “three”. The “Increase in the sum of the largest diameters of five target lesions after one treatment cycle” value with metastatic melanoma [6] (single patient, 2,000 mg, later partial response) is on record as 28%. For the same molecule, the “Antiproliferative effects of the combination” value in data set [7] is “synergistic antiproliferative effects”. Besides, the Mean cilengitide concentration in the data set “clinical” (500 mg, 2 h) is 17.6 µg/mL; in “clinical” (500 mg, 4 h), 8.75 µg/mL; in “clinical” (2000 mg, 2 h) it was 65.8 µg/mL; in the data set “clinical” (2000 mg, 4 h), 30.5 µg/mL; in “clinical” (2000 mg, 24 h) it was 0.58 µg/mL. Also, the level at 2 h is 18200 ng/mL in the data set “clinical” (500 mg) and 73200 ng/mL in “clinical” (2000 mg). Moreover, the figures for the level at 4 h in “clinical” (500 mg) and in the data set “clinical” (2000 mg) were 8250 ng/mL and 35900 ng/mL, respectively. The level at 24 h in the data set “clinical” (500 mg) is 40 ng/mL; in “clinical” (2000 mg) it was 710 ng/mL. In the data set “clinical”, the “Accumulation after repeated biweekly doses” value was “No accumulation was observed”. Also, the “Increases in plasma concentrations at the given time points with dose” value in “clinical” is “dose proportional”. For the same molecule, the Half-life entry in [8] is “less than 5 hours”; in [8] (doses of 120-1,200 mg/m^2, phase I trials), 2.3 to 4.0 h. The Maximum-tolerated dose entry in data set [8] (phase I trials) is on record as “has not been established”. Moreover, the “Binding to integrin αvβ3 (nanomolar range)” value in the data set with integrin αvβ3 [9] is ~ 2 nM. Further, the “Concentration noted to be active in preclinical studies (biologically active level)” value in [10] is given as 11-13 μg/mL. In addition, the “Median OS duration” value in data set [11] was 9.9 months.
For the molecule `CN(C)/N=N/c1[nH]cnc1C(N)=O` [dacarbazine], the “Estimated PFS rate at 8 weeks” value in the data set on advanced melanoma [12] is listed as “approximately 40%”.

B1: etaracizumab (antibody, chains of the INN, looked up, V domains shown)
VH: QVQLVESGGGVVQPGRSLRLSCAASGFTFSSYDMSWVRQAPGKGLEWVAKVSSGGGSTYYLDTVQGRFTISRDNSKNTLYLQMNSLRAEDTAVYYCARHLHGSFASWGQGTTVTVSS
VL: EIVLTQSPATLSLSPGERATLSCQASQSISNFLHWYQQRPGQAPRLLIRYRSQSISGIPARFSGSGSGTDFTLTISSLEPEDFAVYYCQQSGSWPLTFGGGTKVEIK
Regarding B1, the “Patients with a clinical response” value is given as 12.7% in the data set with metastatic melanoma [13] (combination arm with dacarbazine) and “none” in the data set on metastatic melanoma [13] (etaracizumab alone, 57 patients).
